# Measured values published in the EternaBench riboswitch data.
# Tested on: MS2 coat protein
# Assay: apparent Kd, MS2 coat protein; higher = weaker binding; RNA-MaP array; FMN 200 µM where present
# In short: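 The apparent Kd comes from binding curves fitted cluster by cluster, filtered, and summarised as a median. Those curves followed SNAP-549-labelled MS2 coat protein from 0.7 or 1.5 nM, doubling to 3 µM, on Illumina sequencing-chip clusters where stalled E. coli RNA polymerase had transcribed the designs, without and then with constant ligand. The buffer was 100 mM Tris-HCl pH 7.5, 80 mM KCl, 4 mM MgCl2, BSA, DTT, yeast tRNA and Tween-20, and green signal was normalised to red-channel RNA signal and control-cluster median Fmax.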
# [1] = designed as: OFF switch for flavin mononucleotide, no ligand
# [2] = ligand present: flavin mononucleotide, designed as: OFF switch for flavin mononucleotide
# [3] = designed as: ON switch for flavin mononucleotide, no ligand
# [4] = ligand present: flavin mononucleotide, designed as: ON switch for flavin mononucleotide
Sequence,apparent Kd [1] [nM],apparent Kd [2] [nM],apparent Kd [3] [nM],apparent Kd [4] [nM]
UCGUGAAGGAUAGGAUAUGGACAUGAGGAUCACCCAUGUACAUGGGAAUGUAUACUGAAUUUGUACUAGAAGGGUUACAUAAAU,49.8,36.6,–,–
AUUAAUAAGUAGAAGGACGGAGAGUAUGAAGUCGUAGGAUAUACAUAAGACAUGAGGAUCACCCAUGUAUGUAUUUUGGGUAUG,12.9,12.9,–,–
ACAUGAGGAUCACCCAUGUUUUUCGGGUACUCUUUUUACAGCAAGGAUAUGCAUUAUUUAUGUACGCAGAAGGUGCUUUACGUC,77,138,–,–
UGUUUGGGAGGAUAUCCAAUAUAUGACAUGAGGAUCACCCAUGUUUCCACUCGUACCUCCGGAGAAGGCCCUGCGU,24.7,22,–,–
GUCAGCUCGUGAGGAUAUACAACACUGUUUCGGCAGUGUAUUAAGAUCACAUGAGGAUCACCCAUGUAGAAGGCACGAGCUGAU,13.7,262,–,–
AAGUGCAUAGGAUAUAUAUGGAUAUACAUUUAUGUAGAACUACAUGAGGAUCACCCAUGUAGAAGGAUGCAAUA,21.5,36.8,–,–
AAUAACAGAGGAUAUACUGUUUUAUGUGUUUGUUGUUUUGAACAUGAGGAUCACCCAUGUAGAAGGCUGAUUAA,35.3,33.5,–,–
CUCGGACAUGAGGAUCACCCAUGUGAGGAUAUGGUGCUAUCGUCAUUAGACGAUUGCGUUAGAAGGCACAAAUG,41.5,54.6,–,–
ACCUUACAUGAGGAUCACCCAUGUUAGGAUAUCUCGCUUGCGCUGUCACAGCGCAAGCAGAGAAGGGACGCGGG,35.2,40.9,–,–
GGGCCCGGAGGAUAUACAUGAGGAUCACCCAUGUAUCUGGGUCUUAUUGGGCUCGGGUGUAGAAGGCCGGGCCC,11.8,13.8,–,–
CAGCUACCCAGUAUGGGUAUUUUUACAGAAGGCCAGGCACAUGAGGAUCACCCAUGUCAAGUUAUGGAGGAUAUGUUAGUGUAU,–,–,8.25,4.76
GCCAGGGAUUCAGGAUAUAUUAGCCGAGGCCGCGUAGAAGGGAAAUCCUGACAUGAGGAUCACCCAUGUCGACCCGCCUUCCUA,–,–,46.7,45.6
AAAAUCAAAUGAGGAUAUUCAUACACUACAUACGGAGAAGGCAUACAAUCAUGAGGACAUGAGGAUCACCCAUGUUGUGACCAU,–,–,29.9,20.9
UGAUAGGACAGAGGAUAUACGUGCUAGAGAUACUAGCAAAAUAUCCUUACAUGAGGAUCACCCAUGUAGAAGGCUGUCCUAUCU,20,20.2,–,–
UUUUGACAUGAGGAUCACCCAUGUGAGGAUAUGAUGCGAUCGUCGAAAGACGAUAGCAUCAGAAGGCACAUAUG,112,336,–,–
UUCAUUAACAUGAGGAUCACCCAUGUUGGCCAGUCUCACACCAGAAGGCACGUUGAGCACAACAGUGAGGAUAUGGGUGACAUA,–,–,286,52.9
GGGUACAUCGGAGGAUAUCAUGUAAAUACAUGAGGAUCACCCAUGUCGAAGGAGACAUCGGAGAUUGAGAAGGCCGAUGUACCG,–,–,87.7,579
GGAUCGAGUGUGAGGAUAUGCUGGUCCUUGGAUCAGCAGAAGGCACAUGAGGAUCACCCAUGUCCAAGCGGUCC,152,701,–,–
UUAUUAUAUGUAGGAUAUGCAUAUUAUCAUUGUGCAGAAGGACAUGAGGAUCACCCAUGUAUAUUAUUAUUAUAUAUUAUAUAU,17.5,18.5,–,–
AGCUGUGGCCGAGGAUAUCUAAUAACUCAAACCGAAAUAUAAUCGGACAUGAGGAUCACCCAUGUAGAGAAGGCGGUCUCAGCA,84.6,154,–,–
UGGUGAAGUGUAGGAUAUGGAGAUGGGUUUUGGCCAGAAGGACAUGAGGAUCACCCAUGUGGUAGAGGGUUGGUGGUGGCUCGU,31.6,24.3,–,–
GUACUGAAGCCUUGCUUUAGUCGUACAUGAGGAUCACCCAUGUAGGAUAUGGUAGGCUUUGCUUACUAGAAGGAUAGAGUGAUC,56.1,34,–,–
AAGUAGACGGUGAGGAUAUAGGUCGAACGACCGAUCUAGAAGGCACAUGAGGAUCACCCAUGUGGGUAACGUCG,17.9,19.6,–,–
CUGAUGUCAGGAUAUCGGUGGCUCACUUGUGUGUGCCAGACCGAGAAGGGACAUGAGGAUCACCCAUGUUUUUA,86.1,370,–,–
AACAUGGUAUCAGGAUAUGGGUGUCACAACCACUCAGAAGGGAUACCGAUGACAUGAGGAUCACCCAUGUCGCUAUUUACCUGU,–,–,17.2,7.98
GCACUGGAUGUAGGAUAUCAGGACGAUAAGUCCUGAGAAGGACAUGAGGAUCACCCAUGUGCCUUAACCAGUGCAUAUAAUAUA,12.9,17.3,–,–
CUUGUUUAUGUGAGGAUAUACUGUUAGUAAUGUUUGUAGAAGGUACAUGAGGAUCACCCAUGUUUAUUUCCUUU,14.2,13.1,–,–
UCCUCACAUGAGGAUCACCCAUGUGAGGAUAUCAGCGCGUACGGGUUUCCGUAGUGUUUGAGAAGGCAUUUGGG,16.6,29,–,–

Sequence,apparent Kd [1] [nM],apparent Kd [2] [nM],apparent Kd [3] [nM],apparent Kd [4] [nM]
UAUCUAUUUAUGGGAUUAGAAUAUGAGGAUAUCAUUUUUUUAUACAUGAGGAUCACCCAUGUUUCUGAGAAGGCAUAUUUAAUA,–,–,16.9,5.72
AACUGCGCAUGAGGAUAUCCCGGACAUGAGGAUCACCCAUGUAAGCACAAGGGAGAAGGCAUGUGCCUCAAUUAGUUCCCACAA,–,–,61.9,7.08
UCGCGGGAGCAGAAGGGAUAGGCCUAUUGUCGUGGAGUCUAAACUUAACAUGAGGAUCACCCAUGUCAGGAUAUGCCCACGCGA,9.89,10.5,–,–
UGUUGUAUUACAGGAUAUCUAUGAUUUUAAUUUAGAGAAGGGUAUUCACAUGAGGAUCACCCAUGUAUAUACGAGGAAGUUGUG,–,–,51.2,58.9
AAGUAGAUCCGAGGAUAUACAAAGUGGAAUCGCUACAUGAGGAUCACCCAUGUAGAAGGCGGAUCUACAGGUACUAAAGUACCA,8.01,68.3,–,–
UGUUGAUAGCAGAAGGACAUGAGGAUCACCCAUGUAAGGUUACAAAUACAUGUAGGAUAUGCUAUUGACUAAGAGUGAGCGUUC,43.4,565,–,–
AAGAAGUCAGGAUAUCCUGCUCGUCACUUGCGUGAUGAGUAGGAGAAGGGACAUGAGGAUCACCCAUGUAAAGC,46.4,43.1,–,–
GUGACGAAUGUAGGAUAUGCUGAGGAUAACUCAGCAGAAGGACAUGAGGAUCACCCAUGUCAUCCUAAUAAUAAAUAACGUCAC,14.8,18.8,–,–
CUAAAUCAUGUAGGAUAUGCAUGGCGAAGCUACGCAGAAGGACAUGAGGAUCACCCAUGUCUCUCCGUCUGGGUACAGACGGAG,18.9,120,–,–
UGAUCGAGAGAUCUUAGAUUCUGGUAGGAUAUACAUAUAGUAAUAUAGACAUGAGGAUCACCCAUGUAGAAGGACUAGAGUCUA,6.9,8.65,–,–
CAAUUUAGCGAGAAGGAGCGCCCGUAGGUACAUGAGGAUCACCCAUGUCCUUUGUGCUCUACGCGCUAGGAUAUCGAGAAACAG,13.5,98.7,–,–
ACUAAGGAGGUAGGAUAUUGUGUGGUGGCCGGGCUCCCACGGCGAGCGGCACAAGAAGGAUCCCAACAUGAGGAUCACCCAUGU,–,–,48.9,26.1
UAGGACGAACAGUGCCGUGGAACGAAGGAUAUACAGGGACGUCGGCUCACAUGAGGAUCACCCAUGUAGAAGGUCGACACGCGC,8.91,48.3,–,–
ACAGCUGAAGGAUAUACUUGGGAAAAAAAAAAAAAAAAAAAACAUGAGGAUCACCCAUGUAGAAGGUCAGCUGA,103,60,–,–
GUAGCAUACCGAGGAUAUUCACCGGAAAACCGGACAUGAGGAUCACCCAUGUGGCGAAAGCCUUGGGAGAAGGCGGAAUGCUAC,–,–,135,19.9
GUAGCUACAUGAGGAUCACCCAUGUAGGAUAUCGCUAUUGUAAUCAUGUUACAUGAUUACAAUAGCGAGAAGGACGUGUGCUAC,9.03,10.4,–,–
GAGAUACAUGAGGAUCACCCAUGUGAGGAUAUCGGUUGGAGGAGGUGGAGGUUGAGUACGAGAAGGCACGGAUC,25,28.3,–,–
CUGCUUCCCAGUAUGGGUAUUUUUACAGAAGGCCAGGCACAUGAGGAUCACCCAUGUCAAGUUUUGGAGGAUAUGUUAUUGUCG,–,–,8.53,4.72
UUGGGUUUGCGAGGAUAUCGUUUGUGAUUUGAUCGAGAAGGCGCUAUUUAAAUUAUUUUAACAUUACAUGAGGAUCACCCAUGU,–,–,19.1,17.2
CAAAGGACAGGAUAUGCGAGGGAGCCCGUGCAGGUCGCCCAACAUGAGGAUCACCCAUGUAGAAGGGUCAAAAC,32.8,25.8,–,–
CAGGUAGACUGAGGAUAUACAAUAAACAGCUAGUCUAUCUAGCUGUCCACAUGAGGAUCACCCAUGUAGAAGGCAGUCUGCCUG,18.9,42,–,–
AGCAUGUAAGGAUAUGCAACACAGCUUUCAAUCGCUGUGCCGCAGAAGGUACAUGAGGAUCACCCAUGUGCUCC,85.5,91.2,–,–
CUAUAGAUAUCAGGAUAUCUAUUUCCUACAUGAGGAUCACCCAUGUAGAUGAUCACCCAUGUAAAGGAGAAGGGAUAUCUAUAG,–,–,361,169
ACUGUUAGAGUCUUCCUUAUCACAUGAGGAUCACCCAUGUGGAGAAGGGACUGUAUCGUUAUCAGUUAGGAUAUCCAUGUGUGC,4.62,4.72,–,–
AUAGCACAUGAGGAUCACCCAUGUGAGGAUAUUAGACCAUGGCUCUCAAAGACCAUGCUGAGAAGGCACUCGGG,35.5,82.5,–,–
UGCUACGUUUCGUAGCAGCUAGGUGAGGAUAUUCAAUUUUUCACAUGAGGAUCACCCAUGUAUGUGAAGAAGGCGCCUAGAAAA,–,–,10.2,4.56
CAAUUACAUGAGGAUCACCCAUGUCAGGAUAUGCGAAUUACCAGAUGAAACUUAAUAAGCAGAAGGGACUACAA,36.3,49.6,–,–
